Common to all, as to assay type: functional
Test [1] deals with SUM149PT. Description: Inhibition of sodium arachidonate-induced PGE2 production in human SUM149 cells at 1 uM preincubated for 2 hrs before sodium arachidonate challenge measured after 2 hrs by competitive EIA. The method in brief:
(§1)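 Cells seeded in triplicate, grown at 37°C, 5% CO2 to 80% confluence, washed with PBS, then given fresh medium with inhibitor (0.1, 1, 10 μM) or DMSO vehicle. After 2 h preincubation at 37°C, sodium arachidonate was added to 10 μM final for 2 h more. Supernatant PGE2 was measured by competitive EIA and normalized to trypsinized cell count (pg/mL/1000 cells). Three runs, mean ± SD.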

Test [2] has as its system SUM149PT. Description: Inhibition of sodium arachidonate-induced PGE2 production in human SUM149 cells assessed as PGE2 level per 1000 cells at 10 uM preincubated for 2 hrs before sodium arachidonate challenge measured after 2 hrs by competitive EIA (reference value: 3.15 +/- 0.19 pg/mL). The method in brief: as §1
Test [3] in a line: Inhibition of sodium arachidonate-induced PGE2 production in human SUM190 cells assessed as PGE2 level per 1000 cells at 0.1 uM preincubated for 2 hrs before sodium arachidonate challenge measured after 2 hrs by competitive EIA (reference value: 6.43 +/- 1.87 pg/mL). The method in brief: as §1
Test [4] relates to SUM149PT. Nature of the test: Inhibition of sodium arachidonate-induced PGE2 production in human SUM149 cells assessed as PGE2 level per 1000 cells at 1 uM preincubated for 2 hrs before sodium arachidonate challenge measured after 2 hrs by competitive EIA (reference value: 3.15 +/- 0.19 pg/mL). The method in brief: as §1
Test [5] can be described thus: Inhibition of sodium arachidonate-induced PGE2 production in human SUM190 cells assessed as PGE2 level per 1000 cells at 1 uM preincubated for 2 hrs before sodium arachidonate challenge measured after 2 hrs by competitive EIA (reference value: 6.43 +/- 1.87 pg/mL). The method, boiled down:
as §1

Test [6] deals with SUM149PT. Nature of the test: Inhibition of sodium arachidonate-induced PGE2 production in human SUM149 cells assessed as PGE2 level per 1000 cells at 0.1 uM preincubated for 2 hrs before sodium arachidonate challenge measured after 2 hrs by competitive EIA (reference value: 3.15 +/- 0.19 pg/mL). The method, boiled down:
as §1

The nature of test [7]: Inhibition of sodium arachidonate-induced PGE2 production in human SUM190 cells assessed as PGE2 level per 1000 cells at 10 uM preincubated for 2 hrs before sodium arachidonate challenge measured after 2 hrs by competitive EIA (reference value: 6.43 +/- 1.87 pg/mL). The method, boiled down: as §1
Test [8] relates to SUM149PT. Nature of the test: Inhibition of sodium arachidonate-induced PGE2 production in human SUM149 cells at 100 nM preincubated for 2 hrs before sodium arachidonate challenge measured after 2 hrs by competitive EIA. The method in brief: as §1
Test [9] relates to SUM149PT. Description: Inhibition of sodium arachidonate-induced PGE2 production in human SUM149 cells at 10 uM preincubated for 2 hrs before sodium arachidonate challenge measured after 2 hrs by competitive EIA. The method, boiled down: as §1

Molecules are shown by their SMILES.

For `CCOc1ccc(-c2cc(C)cn2-c2ccc(S(N)(=O)=O)cc2)cc1` [APRICOXIB], 1 µM produced 91% inhibition in [1]. In addition, the Activity in test [2] was 0.11 pg/mL; in test [3], 2.1 pg/mL; in test [4] it was 0.28 pg/mL; in [5] it was 0.5 pg/mL; in [6], 0.97 pg/mL; in test [7], 0.22 pg/mL. At 0.1 µM the inhibition in test [8] was 70%. Moreover, the inhibition (commonly the change of the read-out against control, counted positive when it falls) at 10 µM in test [9] came out at 97%.

On to `Cc1ccc(-c2cc(C(F)(F)F)nn2-c2ccc(S(N)(=O)=O)cc2)cc1` [CELECOXIB], for which the Activity in test [2] is 0.13 pg/mL; in test [3] it was 2.87 pg/mL; in test [4] it was 0.43 pg/mL; in test [5] it was 0.81 pg/mL; in test [6] it was 1.19 pg/mL; in [7], 0.18 pg/mL.
